Test results: ChEMBL document CHEMBL1142319, “New antitumor imidazo[2,1-b]thiazole guanylhydrazones and analogues” (2008)

How the values were obtained:
Type in all cases: functional
Settings in all cases: for TGI: read-out: pTGI (converted)
Cancer cell lines [1] = assay: Inhibition of human colon cancer cells
Outline: (§1)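 NCI 60-cell-line panel, with results grouped by tissue subpanel. Compounds dissolved in DMSO and tested at five 10-fold dilutions, top concentration 10^-4 M. Values given as -log molar concentration for 50% growth inhibition (pGI50), total growth inhibition (pTGI) and 50% cell kill (pLC50), with subpanel means calculated.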

Leukemia cell = assay: Inhibition of human leukemia cells; outline: as §1
Cancer cell lines [2] = assay: Inhibition of human non-small cell lung cancer cells; outline: as §1
Cancer cell lines [3] = assay: Inhibition of human CNS cancer cells; outline: as §1
Melanoma cell = assay: Inhibition of human melanoma cells; outline: as §1
Cancer cell lines [4] = assay: Inhibition of human ovarian cancer cells; outline: as §1
Cancer cell lines [5] = assay: Inhibition of human renal cancer cells; outline: as §1
Cancer cell lines [6] = assay: Inhibition of human prostate cancer cells; outline: as §1
Cancer cell lines [7] = assay: Inhibition of human breast cancer cells; outline: as §1

| SMILES | GI50 (Cancer cell lines [1]) | GI50 (Leukemia cell) | GI50 (Cancer cell lines [2]) | GI50 (Cancer cell lines [3]) | GI50 (Melanoma cell) | GI50 (Cancer cell lines [4]) | GI50 (Cancer cell lines [5]) | GI50 (Cancer cell lines [6]) | GI50 (Cancer cell lines [7]) | TGI (Cancer cell lines [1]) | TGI (Cancer cell lines [2]) | TGI (Cancer cell lines [3]) | TGI (Melanoma cell) | TGI (Cancer cell lines [4]) | TGI (Cancer cell lines [5]) | TGI (Cancer cell lines [6]) | TGI (Cancer cell lines [7]) | TGI (Leukemia cell) |
| --- | --- | --- | --- | --- | --- | --- | --- | --- | --- | --- | --- | --- | --- | --- | --- | --- | --- | --- |
| COc1cc([N+](=O)[O-])c(OC)cc1-c1nc2sc(Cl)cn2c1/C=N\NC(=N)N/N=C\c1c(-c2cc(OC)c([N+](=O)[O-])cc2OC)nc2sc(Cl)cn12 | 2.24 µM | 2.34 µM | 2.04 µM | 1.62 µM | 1.91 µM | 1.82 µM | 2.19 µM | 1.95 µM | 3.31 µM | 7.08 µM | 3.98 µM | 2.57 µM | 5.13 µM | 3.8 µM | 4.9 µM | 3.8 µM | 6.76 µM | – |
| Cc1cc(-c2nc3sccn3c2/C=N/NC(=N)N)c(C)s1 | 15.5 µM | 15.5 µM | 16.6 µM | 15.5 µM | 16.2 µM | 17.4 µM | 17.8 µM | 13.8 µM | 16.2 µM | 32.4 µM | 33.1 µM | 30.2 µM | 30.9 µM | 33.9 µM | 32.4 µM | 26.9 µM | 30.2 µM | – |
| N=C(N)N/N=C/c1c(-c2ccsc2)nc2sccn12 | 14.1 µM | 6.92 µM | 15.1 µM | 15.1 µM | 17 µM | 15.5 µM | 14.8 µM | 14.8 µM | 17.4 µM | 29.5 µM | 30.2 µM | 28.8 µM | 31.6 µM | 31.6 µM | 29.5 µM | 28.8 µM | 31.6 µM | 24 µM |
| Cc1cn2c(/C=N/Nc3ccccn3)c(-c3ccc(Cl)c([N+](=O)[O-])c3)nc2s1 | 26.3 µM | 16.6 µM | 11.5 µM | 7.76 µM | 18.2 µM | 9.12 µM | 15.5 µM | 11.7 µM | 13.8 µM | 42.7 µM | 30.9 µM | 19.5 µM | 38 µM | 25.7 µM | 39.8 µM | 38.9 µM | 38.9 µM | 33.9 µM |
| Cc1cn2c(/C=N/NC(=N)N)c(-c3cccs3)nc2s1 | 2.57 µM | 1.82 µM | 7.76 µM | 4.27 µM | 2.24 µM | 6.46 µM | 4.27 µM | 3.02 µM | 5.75 µM | 8.13 µM | 25.1 µM | 11.7 µM | 5.89 µM | 17.4 µM | 14.1 µM | 12.3 µM | 18.6 µM | 4.07 µM |

Now those with a lower GI50 (Cancer cell lines [1]), led by results:

| GI50 (Cancer cell lines [1]) | GI50 (Leukemia cell) | GI50 (Cancer cell lines [2]) | GI50 (Cancer cell lines [3]) | GI50 (Melanoma cell) | GI50 (Cancer cell lines [4]) | GI50 (Cancer cell lines [5]) | GI50 (Cancer cell lines [6]) | GI50 (Cancer cell lines [7]) | SMILES | TGI (Cancer cell lines [1]) | TGI (Cancer cell lines [2]) | TGI (Cancer cell lines [3]) | TGI (Melanoma cell) | TGI (Cancer cell lines [4]) | TGI (Cancer cell lines [5]) | TGI (Cancer cell lines [6]) | TGI (Cancer cell lines [7]) | TGI (Leukemia cell) |
| --- | --- | --- | --- | --- | --- | --- | --- | --- | --- | --- | --- | --- | --- | --- | --- | --- | --- | --- |
| 1.86 µM | 1.7 µM | 1.7 µM | 1.2 µM | 2.04 µM | 1.86 µM | 2.19 µM | 1.51 µM | 2.29 µM | N=C(N)N/N=C/c1c(-c2ccc(Cl)c([N+](=O)[O-])c2)nc2ccccn12 | 7.94 µM | 3.8 µM | 3.02 µM | 3.63 µM | 3.63 µM | 4.9 µM | 3.09 µM | 5.37 µM | 3.8 µM |
| 1.82 µM | 10.2 µM | 11.2 µM | 8.71 µM | 10 µM | 10.5 µM | 10 µM | 8.13 µM | 12.3 µM | N=C(N)N/N=C/c1c(-c2cc(Cl)sc2Cl)nc2n1CCS2 | 16.2 µM | 22.4 µM | 17.4 µM | 20.4 µM | 22.9 µM | 20 µM | 15.1 µM | 22.9 µM | 24.5 µM |
| 0.339 µM | 0.138 µM | 0.676 µM | 0.447 µM | 0.708 µM | 1.1 µM | 0.832 µM | 2.29 µM | 0.741 µM | N=C(N)N/N=C/c1c(-c2ccc(Cl)c([N+](=O)[O-])c2)nc2sc3ccccc3n12 | 3.63 µM | 3.8 µM | 3.02 µM | 2.75 µM | 1.95 µM | 3.89 µM | 14.8 µM | 9.55 µM | – |
